# Laboratory results as given in PubChem BioAssay.
# Activity calls are given as the source filed them.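 How the source made its calls, unless noted: active means viability at or below 30% in both replicate assays; inconclusive means viability at or below 30% in just one of the two assays; inactive means the rest.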
# Legend:
# [1] = reducers of endogenous Her2 protein level, primary screen, SKBR3 breast tumor cells, AlphaScreen, ATP viability (AID 461;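 active means Her2 level under about 52% in both replicate screens, with viability over 70% of control, limit read from the data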;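 on Her2 level: lower value means less Her2 protein in the cells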;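 on viability: percent of carrier control wells set as 100% viability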); details: 18-24 h, measured here: SKBR3 viability, ATP luminescence, at 10 µM
# [2] = biological target: Receptor tyrosine-protein kinase erbB-2 (Homo sapiens) (UniProt P04626); test: as above; details: 18-24 h, at 10 µM, stronger effect = lower value
# Sequence of Receptor tyrosine-protein kinase erbB-2 (Homo sapiens) (P04626 whole entry, looked up): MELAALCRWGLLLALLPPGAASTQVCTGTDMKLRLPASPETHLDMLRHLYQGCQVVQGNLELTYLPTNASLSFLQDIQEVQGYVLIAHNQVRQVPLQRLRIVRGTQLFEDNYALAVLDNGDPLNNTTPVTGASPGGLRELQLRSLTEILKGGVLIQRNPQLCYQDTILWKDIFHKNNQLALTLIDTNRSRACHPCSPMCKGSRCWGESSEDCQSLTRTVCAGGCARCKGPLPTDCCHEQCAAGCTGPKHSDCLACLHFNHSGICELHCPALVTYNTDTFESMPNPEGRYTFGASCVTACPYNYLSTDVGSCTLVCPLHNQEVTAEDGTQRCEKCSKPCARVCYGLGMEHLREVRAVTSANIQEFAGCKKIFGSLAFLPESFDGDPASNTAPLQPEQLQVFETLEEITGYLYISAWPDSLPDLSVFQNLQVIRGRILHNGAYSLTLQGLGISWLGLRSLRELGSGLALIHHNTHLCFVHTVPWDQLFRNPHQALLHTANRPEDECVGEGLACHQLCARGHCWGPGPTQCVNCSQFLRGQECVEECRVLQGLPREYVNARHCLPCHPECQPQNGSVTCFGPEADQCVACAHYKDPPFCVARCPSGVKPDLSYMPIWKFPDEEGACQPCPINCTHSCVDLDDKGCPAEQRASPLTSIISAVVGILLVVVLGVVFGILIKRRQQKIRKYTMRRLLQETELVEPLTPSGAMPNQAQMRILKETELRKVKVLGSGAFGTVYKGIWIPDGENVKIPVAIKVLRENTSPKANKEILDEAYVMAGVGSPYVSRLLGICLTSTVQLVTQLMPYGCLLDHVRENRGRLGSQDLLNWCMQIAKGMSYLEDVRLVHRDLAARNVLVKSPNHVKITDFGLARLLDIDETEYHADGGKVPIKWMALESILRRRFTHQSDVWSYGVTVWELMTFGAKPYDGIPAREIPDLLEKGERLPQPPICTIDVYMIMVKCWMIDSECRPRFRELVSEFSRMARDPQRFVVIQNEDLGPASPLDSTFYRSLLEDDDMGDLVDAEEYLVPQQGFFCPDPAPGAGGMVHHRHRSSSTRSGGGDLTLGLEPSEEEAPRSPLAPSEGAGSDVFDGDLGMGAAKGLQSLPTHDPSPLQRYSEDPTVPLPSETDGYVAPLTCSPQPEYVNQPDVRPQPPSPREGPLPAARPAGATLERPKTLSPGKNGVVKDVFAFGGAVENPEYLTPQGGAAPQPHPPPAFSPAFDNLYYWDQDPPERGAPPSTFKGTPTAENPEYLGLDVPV
# [3] = SK-BR-3 cell growth inhibitors, pilot screen, 24 h, human (AID 572;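 active means viability at or below 10% of carrier control in both of two separate runs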;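 further: compound exposure lasted between 18 and 24 h rather than exactly 24 h; 100% = carrier-treated control wells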); details: SK-BR-3 viability, CellTiter-Glo luminescence, at 10 µM, stronger effect = lower value
# [4] = HUVEC growth inhibition – cell-based, human, primary screen (AID 575); details: HUVEC proliferation, CellTiter-Glo luminescence, 72 h; at 10 µM; stronger effect = lower value;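 further: 100% = median of untreated cell wells with 0.1% DMSO on each plate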
# Summary of the method: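 Assay system: primary human umbilical vein endothelial cells / Buffer or medium: endothelial basal medium with 2% FBS plus growth supplements / Compound dosing: one dose, 10 µM final, 0.1% DMSO / Timing: 72 h treatment at 37 °C / Signal: CTG luminescence / Benchmarks: 32 DMSO-only cell-control wells (high), 32 MePR drug-control wells (low) per plate / Plate: collagen-coated 384-well format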
# [5] = growth inhibitors of H69AR lung tumor, primary screen, human, duplicate replicates (AID 580;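 active means viability at or under a set limit in both replicates, limit being median viability minus 3 SD, cut at about 48% in these data, passing the limit was not always enough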;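 further: 100% = mean luminescence of untreated wells and 0% = no signal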); details: H69AR lung tumor cells viability, ATP luminescence, 72 h; at 10 µM; stronger effect = lower value
# [6] = reversal of MRP1-mediated doxorubicin resistance, pilot screen, H69AR cells, doxorubicin co-treatment (AID 601;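 active means viability loss from added drug above about 55%, and viability with drug at most 40%, in both replicates, limit read from the data, passing the limit was not always enough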); details: CellTiter-Glo, 72 h, at 10 µM; for differential viability (reversal): stronger effect = higher value
# [7] = 384-well plate pilot, post-Golgi transport modulator project, inhibition of yeast transport mutant growth (AID 636; in the data active means inhibition above about 31%); details: absorbance 615 nm, about 18 h, stronger effect = higher value
# [8] = growth suppression of yeast trafficking mutant, preliminary HTS, modulators of trafficking downstream of Golgi apparatus project, 1536-format plate, OD 615 nm (AID 637; in the data active means inhibition above about 30%); details: yeast transport mutant growth, absorbance 615 nm, 18 h; stronger effect = higher value
# [9] = H69AR cells + 2 uM doxorubicin, measured here: viability with 2 uM doxorubicin, stronger effect = lower value
# [10] = H69AR cells, compound alone cytotoxicity
SMILES,viability [1] [%],Her2 level [2],viability [3],viability [4],viability [5],differential viability (reversal) ([6]; H69AR cells + 2 uM doxorubicin),"viability [6, 9] [%]","viability [6, 10] [%]",inhibition [7],inhibition [8]
CCOC(=O)N1CCC(Nc2c(-c3ccc(C)cc3)c(=O)c2=O)CC1,88.5,100% (inactive),88.5% (inactive),100% (inactive),94.5% (inactive),11.5% (inactive),83,94.5,-8.42% (inactive),-8.73% (inactive)
CCOc1ccccc1N1CCN(C(=O)c2ccncc2)CC1,97,100% (inactive),97% (inactive),90.2% (inactive),93.6% (inactive),13.4% (inactive),80.2,93.6,-2.99% (inactive),-9.34% (inactive)
Cc1ccccc1NC(=O)CSc1nnc(Cc2cccn2C)n1-c1ccc(F)cc1,88.5,112% (inactive),88.5% (inactive),78.6% (inactive),100% (inactive),-1.44% (inactive),102,100,-0.9% (inactive),-3.5% (inactive)
COCCn1c(CN2CCN(c3ccccc3F)CC2)nc2c1c(=O)n(C)c(=O)n2C,105,138% (inactive),105% (inactive),84.5% (inactive),95.8% (inactive),0.255% (inactive),95.6,95.8,-1.2% (inactive),1.5% (inactive)
CCn1c(SCC(=O)N2c3ccccc3CCc3ccccc32)nc2c1c(=O)n(C)c(=O)n2C,87.5,107% (inactive),87.5% (inactive),92.5% (inactive),94.3% (inactive),-1.58% (inactive),95.8,94.3,-1.51% (inactive),-6.98% (inactive)
CCc1nnc(NC(=O)c2ccc(-c3cccc(C(F)(F)F)c3)o2)s1,102,130% (inactive),102% (inactive),102% (inactive),91.4% (inactive),11.2% (inactive),80.2,91.4,-5.6% (inactive),-4.03% (inactive)
Cc1cc(N2CCN(C)CC2)nc(N2CCOCC2)n1,105,89.5% (inactive),105% (inactive),97.7% (inactive),92.2% (inactive),4.88% (inactive),87.4,92.2,-3.82% (inactive),-8.17% (inactive)
O=S(=O)(NCC1CCCO1)c1ccc(S(=O)(=O)N2CCc3ccccc3C2)cc1 (stereo not given),90,93.5% (inactive),90% (inactive),94.9% (inactive),94.8% (inactive),5.08% (inactive),89.8,94.8,0.26% (inactive),2.42% (inactive)
COc1ccc(Cn2c(=O)[nH]c3cc(C(=O)NCCCN4CCCC4)ccc3c2=O)cc1,106,94% (inactive),106% (inactive),103% (inactive),92.3% (inactive),6.71% (inactive),85.6,92.3,-7.03% (inactive),4.33% (inactive)
O=C(NCCc1ccccc1)C1CCCN(S(=O)(=O)c2cccs2)C1 (stereo not given),89,91% (inactive),89% (inactive),112% (inactive),93.8% (inactive),7.11% (inactive),86.7,93.8,1.79% (inactive),-0.33% (inactive)
CCN(C(=O)CN1CCN(c2ccccc2OC)CC1)c1c(N)n(Cc2ccccc2)c(=O)[nH]c1=O,113,102% (inactive),113% (inactive),98.7% (inactive),100% (inactive),9.64% (inactive),90.8,100,-8% (inactive),-0.16% (inactive)
O=C(c1ncc[nH]1)c1ccccc1C(=O)N1CCOCC1,118,112% (inactive),118% (inactive),100% (inactive),90.3% (inactive),3.04% (inactive),87.3,90.3,-5.21% (inactive),1.75% (inactive)
C/C(=C\C(=O)c1ccc(F)cc1)Nc1ccc(N2CCOCC2)cc1,89.5,97% (inactive),89.5% (inactive),114% (inactive),90.9% (inactive),1.85% (inactive),89.1,90.9,-4.4% (inactive),-0.65% (inactive)
CC1c2nc3ccccc3n2C(CC(=O)NCc2ccccn2)C(=O)N1Cc1ccccc1 (stereo not given),110,72% (inactive),110% (inactive),96.3% (inactive),92.8% (inactive),7.24% (inactive),85.5,92.8,-1.58% (inactive),1.59% (inactive)
Cc1ccc(-c2nnc(SCC(=O)N3CC(C)CC(C)C3)o2)cc1C (stereo not given),97,106% (inactive),97% (inactive),71.4% (inactive),90.7% (inactive),-2.04% (inactive),92.7,90.7,-2.13% (inactive),-4.75% (inactive)
Cc1ccc(-c2cn3cccnc3n2)cc1NC(=O)c1ccc(Br)o1,95.5,86.5% (inactive),95.5% (inactive),97.6% (inactive),88.5% (inactive),8.45% (inactive),80,88.5,-0.39% (inactive),-7.46% (inactive)

SMILES,viability [1] [%],Her2 level [2],viability [3],viability [4],viability [5],differential viability (reversal) ([6]; H69AR cells + 2 uM doxorubicin),"viability [6, 9] [%]","viability [6, 10] [%]",inhibition [7],inhibition [8]
O=C1c2ccccc2-c2nc3ncnn3c(-c3ccccc3)c21,93.5,105% (inactive),93.5% (inactive),103% (inactive),102% (inactive),8.68% (inactive),93.2,102,1.97% (inactive),-3.45% (inactive)
O=C(NCC(c1cccnc1)N1CCN(c2ccc(F)cc2)CC1)OCc1ccccc1 (stereo not given),101,66% (inactive),101% (inactive),85% (inactive),91.8% (inactive),-3.13% (inactive),95,91.8,-2.57% (inactive),32.9% (active)
COc1ccccc1NC(=O)CC(NCc1ccccc1)C(=O)O (stereo not given),108,80% (inactive),108% (inactive),110% (inactive),89.1% (inactive),-2.06% (inactive),91.2,89.1,-7.43% (inactive),-3% (inactive)
Cn1c(=O)c(C(=S)NC(=O)C2CC2)c(N)n(Cc2ccccc2)c1=O,70.5,74.5% (inactive),70.5% (inactive),59.9% (inactive),78.1% (inactive),-6.6% (inactive),84.7,78.1,-1.05% (inactive),-3.65% (inactive)
CCCn1c(SCC(=O)Nc2cc(C)on2)nc2c1c(=O)n(C)c(=O)n2C,100,118% (inactive),100% (inactive),87% (inactive),100% (inactive),15.7% (inactive),84.6,100,0% (inactive),-4.19% (inactive)
Cc1ccccc1NS(=O)(=O)c1cc(C(=O)N2CCCC2)ccc1C,108,91.5% (inactive),108% (inactive),82.9% (inactive),84.2% (inactive),-4.14% (inactive),88.4,84.2,-5.14% (inactive),-8.25% (inactive)
COc1cccc(C(=O)Nc2ccc(NC(C)=O)cn2)c1,98,76% (inactive),98% (inactive),92.4% (inactive),106% (inactive),12.5% (inactive),93.2,106,-5.27% (inactive),-4.92% (inactive)
O=c1c2ccccc2nc(SCc2cn3ccsc3n2)n1-c1ccc(F)cc1,73,102% (inactive),73% (inactive),64.6% (inactive),102% (inactive),-13.3% (inactive),115,102,-6.44% (inactive),1.43% (inactive)
COc1cc(NC(=O)c2ccc(COCC(F)(F)F)o2)cc(OC)c1OC,95,84% (inactive),95% (inactive),92.8% (inactive),99.6% (inactive),20.1% (inactive),79.5,99.6,-1.45% (inactive),2.58% (inactive)
O=C(NC1CCCCC1)N(Cc1ccc(F)cc1)Cc1nc2ccccc2c(=O)[nH]1,98.5,80% (inactive),98.5% (inactive),78.2% (inactive),100% (inactive),7.63% (inactive),92.4,100,-5.66% (inactive),-1.83% (inactive)
Cc1sc2nc(SCC(=O)Nc3c(C)n(C)n(-c4ccccc4)c3=O)n(C)c(=O)c2c1C,102,95.5% (inactive),102% (inactive),95.4% (inactive),97.3% (inactive),1.12% (inactive),96.2,97.3,0% (inactive),1.15% (inactive)
Brc1ccc(C2=Nn3c(nnc3-c3ccncc3)SC2)cc1,94.5,79.5% (inactive),94.5% (inactive),82.8% (inactive),77.1% (inactive),-14.3% (inactive),91.4,77.1,-2.89% (inactive),-0.36% (inactive)
Cc1nnc(N(C)C(=O)c2cccnc2)s1,110,110% (inactive),110% (inactive),93.1% (inactive),88.7% (inactive),1.22% (inactive),87.5,88.7,0.96% (inactive),3.33% (inactive)
CCCN1C(=O)c2cc(C(=O)O)ccc2C1O (stereo not given),113,100% (inactive),113% (inactive),90.1% (inactive),103% (inactive),18.7% (inactive),84.1,103,-1.07% (inactive),1.48% (inactive)
O=S(=O)(c1ccc(OCC(O)CN2CCc3ccccc3C2)cc1)N1CCOCC1 (stereo not given),89,83.5% (inactive),89% (inactive),98.2% (inactive),87.6% (inactive),2.98% (inactive),84.6,87.6,-1.71% (inactive),-2.73% (inactive)
